# ChEMBL document CHEMBL1124746, “Synthesis and antitumor evaluation in mice of certain 7-deazapurine (pyrrolo[2,3-d]pyrimidine) and 3-deazapurine (imidazo[4,5-c]pyridine) nucleosides structurally related to sulfenosine, sulfinosine, and sulfonosine” (1990)
# Columns and labels:
# L1210 [1] = test: Tested for post inoculation lifespan in L1210-inoculated mice at dose 288 mg/kg administered intraperitoneally; type: functional, Mus musculus; conditions: route intraperitoneal
# In short: (§1)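 Female BDF1 mice (~18 g) were inoculated ip on day 0 with 1 × 10⁶ L1210 cells and treated once ip 24 h later with drug in water (0.01 mL/g); saline controls. Groups had six mice. %T/C = mean life span treated / mean life span control × 100, with T/C ≥ 125 taken as significant. Deaths were assigned to leukemia or drug toxicity by timing and necropsy.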
# L1210 [2] = test: Tested for percent of L1210 cells killed by dose 288 mg/kg administered intraperitoneally; type: functional, Mus musculus; conditions: route intraperitoneal
# In short: (§2)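 Female BDF1 mice (~18 g) were inoculated ip on day 0 with 1 × 10⁶ murine L1210 leukemia cells. They got a single ip bolus 24 h later of drug freshly dissolved in water, at 0.01 mL/g body weight. Controls received saline. The percentage of cells killed was estimated from residual leukemia body burden, using inoculum-response data relating inoculum size to postinoculation life span.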
# L1210 [3] = test: Tested for post inoculation lifespan in L1210-inoculated mice at dose 173 mg/kg administered intraperitoneally; type: functional, Mus musculus; conditions: route intraperitoneal; in short: as §1
# L1210 [4] = test: Tested for percent of L1210 cells killed by dose 173 mg/kg administered intraperitoneally; type: functional, Mus musculus; conditions: route intraperitoneal; in short: as §2
# L1210 [5] = test: Tested for percent of L1210 cells killed by dose 62 mg/kg administered intraperitoneally; type: functional, Mus musculus; conditions: route intraperitoneal; in short: as §2
# L1210 [6] = test: Tested for post inoculation lifespan in L1210-inoculated mice at dose 62 mg/kg administered intraperitoneally; type: functional, Mus musculus; conditions: route intraperitoneal; in short: as §1
# L1210 [7] = test: Tested for post inoculation lifespan in L1210-inoculated mice at dose 104 mg/kg administered intraperitoneally; type: functional, Mus musculus; conditions: route intraperitoneal; in short: as §1
# L1210 [8] = test: Tested for percent of L1210 cells killed by dose 104 mg/kg administered intraperitoneally; type: functional, Mus musculus; conditions: route intraperitoneal; in short: as §2
# L1210 [9] = test: Tested for percent of L1210 cells killed by dose 480 mg/kg administered intraperitoneally; type: functional, Mus musculus; conditions: route intraperitoneal; in short: as §2
# L1210 [10] = test: Tested for post inoculation lifespan in L1210-inoculated mice at dose 480 mg/kg administered intraperitoneally; type: functional, Mus musculus; conditions: route intraperitoneal; in short: as §1
# L1210 [11] = test: Tested for percent of L1210 cells killed by dose 173 mg/kg administered intraperitoneally; conditions: Mus musculus, route intraperitoneal
# L1210 [12] = test: Tested for percent of L1210 cells killed by dose 800 mg/kg administered intraperitoneally; type: functional, Mus musculus; conditions: route intraperitoneal; in short: as §2
# L1210 [13] = test: Tested for post inoculation lifespan in L1210-inoculated mice at dose 800 mg/kg administered intraperitoneally; type: functional, Mus musculus; conditions: route intraperitoneal; in short: as §1
# L1210 [14] = test: Tested for percent of L1210 cells killed by dose 37 mg/kg administered intraperitoneally; type: functional, Mus musculus; conditions: route intraperitoneal; in short: as §2
# L1210 [15] = test: Tested for post inoculation lifespan in L1210-inoculated mice at dose 37 mg/kg administered intraperitoneally; type: functional, Mus musculus; conditions: route intraperitoneal; in short: as §1
smiles,measurement,setting,value
NS(=O)(=O)c1ncnc2c1ccn2[C@H]1C[C@H](O)[C@@H](CO)O1,T/C,L1210 [1],113%
same,Cells killed,L1210 [2],67.94%
Nc1nc([S+](N)[O-])c2ccn([C@@H]3C[C@@H](O)[C@H](CO)O3)c2n1 (stereo partly drawn),T/C,L1210 [3],100%
same,Cells killed,L1210 [4],0%
OC[C@H]1O[C@@H](n2ccc3c(S)ncnc32)C[C@@H]1O,Cells killed,L1210 [5],0%
same,T/C,L1210 [6],96%
NSc1ncnc2c1ccn2[C@H]1C[C@H](O)[C@@H](CO)O1,T/C,L1210 [7],101%
same,Cells killed,L1210 [8],2%
N[S+]([O-])c1ncnc2c1ccn2[C@@H]1C[C@@H](O)[C@H](CO)O1 (stereo partly drawn),Cells killed,L1210 [9],60.59%
same,T/C,L1210 [10],112%
NSc1nc(N)nc2c1ccn2[C@H]1C[C@H](O)[C@@H](CO)O1,T/C,L1210 [3],112%
same,Cells killed,L1210 [11],46.64%
Nc1nc(S)c2ccn([C@H]3C[C@H](O)[C@@H](CO)O3)c2n1,T/C,L1210 [7],105%
same,Cells killed,L1210 [8],35.63%
Nc1cc2c(ncn2C2O[C@H](CO)[C@@H](O)[C@H]2O)c(S)n1 (stereo partly drawn),T/C,L1210 [7],93%
same,Cells killed,L1210 [8],0%
Nc1nc([S+](N)[O-])c2ccn(C3O[C@H](CO)[C@@H](O)[C@H]3O)c2n1 (stereo partly drawn),T/C,L1210 [1],115%
same,Cells killed,L1210 [2],76.93%
Nc1cc2c(ncn2C2O[C@H](CO)[C@@H](O)[C@H]2O)c([S+](N)[O-])n1 (stereo partly drawn),Cells killed,L1210 [12],16.32%
same,T/C,L1210 [13],102%
NSc1nc(N)cc2c1ncn2C1O[C@H](CO)[C@@H](O)[C@H]1O (stereo partly drawn),Cells killed,L1210 [5],21.86%
same,T/C,L1210 [6],103%
Nc1nc(S(N)(=O)=O)c2ccn(C3O[C@H](CO)[C@@H](O)[C@H]3O)c2n1 (stereo partly drawn),Cells killed,L1210 [9],0%
same,T/C,L1210 [10],100%
Nc1nc(S)c2ccn(C3O[C@H](CO)[C@@H](O)[C@H]3O)c2n1 (stereo partly drawn),Cells killed,L1210 [14],0%
same,T/C,L1210 [15],90%
NSc1nc(N)nc2c1ccn2C1O[C@H](CO)[C@@H](O)[C@H]1O (stereo partly drawn),T/C,L1210 [7],111%
same,Cells killed,L1210 [8],66.6%
